Experiment [1] has as its system Splenocyte. As to the kind of experiment: Immunostimulatory activity in C57BL/6 mouse splenocytes assessed as IL-4 release at 100 ng/ml after 72 hrs by ELISA relative to OCH. The format is functional. The essentials: (§1)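 Splenocytes from female C57BL/6 mice (6–8 weeks) in RPMI1640 with 10% FBS, 5×10^-5 M 2-mercaptoethanol, 1 mM pyruvate, 25 mM HEPES; 5×10^5 cells/well stimulated with glycolipid at 100 ng/ml, 72 h, 37 °C. Supernatant IL-4 and IFN-γ by ELISA; values expressed relative to OCH reference included in every run, mean of at least three experiments.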
(An ELISA detects its analyte on a solid surface through an enzyme-linked reagent.)

Experiment [2] deals with Splenocyte. Nature of the experiment: Immunostimulatory activity in C57BL/6 mouse splenocytes assessed as IFN-gamma release at 100 ng/ml after 72 hrs by ELISA relative to OCH. The experiment is classed as functional. The essentials: as §1
For experiment [3], the system named is Mus musculus. As to the kind of experiment: Immunosuppressive activity iv in C57BL/6 mouse assessed as inhibition of OCH-induced IL-4 secretion at 0.1 ug/mouse, iv administered 15 mins before OCH challenge. The experiment is classed as functional, organism-based. In short, it runs like this: (§2)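 Female C57BL/6 mice (9 weeks); glycolipids dissolved in 0.5% DMSO in saline. Test compound given iv via tail vein at 0.1 µg/mouse 15 min before iv OCH (0.1 µg/mouse). Sera taken 3, 6, 9 h after second injection; serum IL-4 and IFN-γ by ELISA. Mean ± SD, N = 4–5; Student's t-test versus vehicle.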

In experiment [4] the test system is Mus musculus. As to the kind of experiment: Immunosuppressive activity iv in C57BL/6 mouse assessed as inhibition of OCH-induced IFN-gamma secretion at 0.1 ug/mouse, iv administered 15 mins before OCH challenge. The format is functional, organism-based. In short, it runs like this:
as §2

Experiment [5] is filed under the species Mus musculus. Nature of the experiment: Immunostimulatory activity in C57BL/6 mouse splenocytes at 100 ng/ml after 72 hrs assessed as IL-4 secretion.
For experiment [6], the species on record is Mus musculus. Nature of the experiment: Immunostimulatory activity in C57BL/6 mouse splenocytes at 100 ng/ml after 72 hr assessed as IFN-gamma secretion.
In the next experiment the test system is Dendritic cell. As to the kind of experiment: Immunostimulatory activity in C57BL/6 mouse dendritic cells assessed as IL-12 secretion at 100 ng/ml by ELISA relative to OCH. The experiment is classed as functional, cell-based.
The species entered for experiment [7] is Mus musculus. As to the kind of experiment: Immunostimulatory activity in C57BL/6 mouse natural killer cells assessed as IFN-gamma secretion at 100 ng/ml by ELISA relative to OCH. The experiment is classed as functional.

Structures are written as SMILES. Calls of active or inactive are those of the source. The calls are words filed in the database; no cut-off is given here.

As for `CCCCCCCCCCCCCCCCCCCCCCCCCCCC(=O)N[C@@H](CO[C@H]1O[C@H](CO)[C@H](O)[C@H](O)[C@H]1O)[C@H](O)[C@H](O)CCCCC`, the Activity in the experiment on Splenocyte [1] stood at 178%; with Splenocyte [2], 761%.

Consider `CCCCCCCCCCCCCCCCCCCCCCCC(=O)N[C@@H](CC[C@H]1O[C@H](CO)[C@H](O)[C@H](O)[C@H]1O)[C@H](O)[C@H](O)CCCCC`, for which the inhibition entry with Mus musculus [3] and in the experiment on Mus musculus [4] was “inactive” throughout. In addition, the Activity worked out at 1% in the experiment filed under Mus musculus [5] and 0% in the experiment filed under Mus musculus [6].

For `CCCCCCCCCCCCCCCCCCCCCCC(=O)N[C@@H](CO[C@H]1O[C@H](CO)[C@H](O)[C@H](O)[C@H]1O)[C@H](O)[C@H](O)CCCCCC`, the Activity with Splenocyte [1] worked out at 97%; in the experiment with Splenocyte [2], 113%.

Turning to `CCCCCCCCCCCCCCCCCCCCCCCC(=O)N[C@@H](CO[C@H]1O[C@H](CO)[C@H](O)[C@H](O)[C@H]1O)[C@H](O)[C@H](O)CCc1ccccc1`, the values for the Activity in the experiment listed under Mus musculus [5] and in the experiment listed under Mus musculus [6] were 57% and 35%, respectively.

Regarding `CCCCCCCCCCCCCCCCCCCCCCCC(=O)N[C@@H](CO[C@H]1O[C@H](CO)[C@H](O)[C@H](O)[C@H]1O)[C@H](O)[C@H](O)COc1ccccc1`, the Activity in the experiment listed under Mus musculus [5] is reported as 99%; in the experiment listed under Mus musculus [6], 80%.

Take `CCCCCCCCCCCCCCCCCCCCCCCC(=O)N[C@@H](CO[C@H]1O[C@H](CO)[C@H](O)[C@H](O)[C@H]1O)[C@H](O)[C@H](O)CCCC`: the Activity was determined as 115% in the experiment with Splenocyte [1] and 112% with Splenocyte [2].

For `CCCCCCCCCCCCCCCCCCCCCCCC(=O)N[C@@H](CO[C@H]1O[C@H](CO)[C@H](O)[C@H](O)[C@H]1O)[C@H](O)[C@H](O)CCC`, the Activity in the experiment on Splenocyte [1] turned out to be 105%; in the experiment with Splenocyte [2], 96%.

Regarding `CCCCCCCCCCCCCCCCCCCCCCC(=O)N[C@@H](CO[C@H]1O[C@H](CO)[C@H](O)[C@H](O)[C@H]1O)[C@H](O)[C@H](O)CCCC`, the Activity was determined as 97% in the experiment on Splenocyte [1] and 148% with Splenocyte [2].

As for `CCCCCCCCCCCCCCCCCCCC(=O)N[C@@H](CO[C@H]1O[C@H](CO)[C@H](O)[C@H](O)[C@H]1O)[C@H](O)[C@H](O)CCCCC`, the Activity in the experiment with Splenocyte [1] is reported as 6%; in the experiment on Splenocyte [2] it was 9%.

For the compound `CCCCCCCCCCCCCCCCCCCCCCCCCC(=O)N[C@@H](CO[C@H]1O[C@H](CO)[C@H](O)[C@H](O)[C@H]1O)[C@H](O)[C@H](O)CCCCCCCCCCCCCC` [RGI-7000], the results for the Activity in the experiment on Splenocyte [1] and in the experiment with Splenocyte [2] were 128% and 569%, respectively.

Consider `CCCCCCCCCCCCCCCCCCCCCCCC(=O)N[C@@H](CO[C@H]1O[C@H](CO)[C@H](O)[C@H](O)[C@H]1O)[C@H](O)[C@H](O)Cc1ccccc1`, for which the Activity in the experiment filed under Mus musculus [5] is listed as 211%; in the experiment listed under Mus musculus [6] it was 284%.

Turning to `CCCCCCCCCCCCCCCCCCCCCCC(=O)N[C@@H](CO[C@H]1O[C@H](CO)[C@H](O)[C@H](O)[C@H]1O)[C@H](O)[C@H](O)CCCCC`, the Activity with Splenocyte [1] stood at 103%; in the experiment on Splenocyte [2] it was 93%.

As for `CCCCCCCCCCCCCCCCCCCCCCCC(=O)N[C@@H](CO[C@H]1O[C@H](CO)[C@H](O)[C@H](O)[C@H]1O)[C@H](O)[C@H](O)CC1CCCC1`, the Activity was 98% in the experiment filed under Mus musculus [5] and 74% in the experiment filed under Mus musculus [6].

With `CCCCCCCCCCCCCCCCCCCCCCCC(=O)N[C@@H](CO[C@H]1O[C@H](CO)[C@H](O)[C@H](O)[C@H]1O)[C@H](O)[C@H](O)Cc1ccc(C)cc1`, the Activity in the experiment listed under Mus musculus [5] is 78%; in the experiment listed under Mus musculus [6] it was 76%.

On to `CCCCCCCCCCCCCCCCCCCCCC(=O)N[C@@H](CO[C@H]1O[C@H](CO)[C@H](O)[C@H](O)[C@H]1O)[C@H](O)[C@H](O)CCCCC`, for which the Activity was 51% with Splenocyte [1] and 46% in the experiment with Splenocyte [2].

Regarding `CCCCCCCCCCCCCCCCCCCCCCCCCC(=O)N[C@@H](CO[C@H]1O[C@H](CO)[C@H](O)[C@H](O)[C@H]1O)[C@H](O)[C@H](O)CCCCC`, the Activity with Splenocyte [1] came out at 129%; in the experiment on Splenocyte [2] it was 504%.

For the compound `CCCCCCCCCCCCCCCCCCCCCCCCC(=O)N[C@@H](CO[C@H]1O[C@H](CO)[C@H](O)[C@H](O)[C@H]1O)[C@H](O)[C@H](O)CCCCC`, the figures for the Activity in the experiment with Splenocyte [1] and in the experiment on Splenocyte [2] were 154% and 103%, respectively.

Regarding `CCCCCCCCCCCCCCCCCCCCCCCC(=O)N[C@@H](CO[C@H]1O[C@H](CO)[C@H](O)[C@H](O)[C@H]1O)[C@H](O)[C@H](O)COC`, the Activity in the experiment filed under Mus musculus [5] was determined as 86%; in the experiment filed under Mus musculus [6], 64%.

With `CCCCCCCCCCCCCCCCCCCCCCCC(=O)N[C@@H](CO[C@H]1O[C@H](CO)[C@H](O)[C@H](O)[C@H]1O)[C@H](O)[C@H](O)CCCCC`, the Activity in the experiment with Splenocyte [1], in the experiment on Splenocyte [2], in the experiment filed under Mus musculus [5] and in the experiment filed under Mus musculus [6] was 100% each time.

`CCCCCCCCCCCCCCCCCCCCCCCCCC(=O)N[C@@H](CC[C@H]1O[C@H](CO)[C@H](O)[C@H](O)[C@H]1O)[C@H](O)[C@H](O)CCCCCCCCCCCCCC`: the result in the experiment with Dendritic cell and in the experiment filed under Mus musculus [7] was Active.

On to `CCCCCCCCCCCCCCCCCCCCCCCC(=O)N[C@@H](CO[C@H]1O[C@H](CO)[C@H](O)[C@H](O)[C@H]1O)[C@H](O)[C@H](O)COCCC`, for which the Activity in the experiment listed under Mus musculus [5] turned out to be 103%; in the experiment listed under Mus musculus [6], 161%.

For `CCCCCCCCCCCCCCCCCCCCCCCC(=O)N[C@@H](CO[C@H]1O[C@H](CO)[C@H](O)[C@H](O)[C@H]1O)[C@H](O)[C@H](O)COCCCCCCCCCCCC`, the Activity in the experiment listed under Mus musculus [5] turned out to be 78%; in the experiment filed under Mus musculus [6] it was 227%.
